Experimental data reported in ChEMBL document CHEMBL1127302 (J Med Chem, 1994).

Biological target: Neuronal acetylcholine receptor (Rattus norvegicus) (UniProt P04757+P09483+P12389+P12390+P12392+P43144+Q9JLB5+P12391+P43143+P20420+Q05941)
Assay: In vitro neuronal nAChRs evoked [3H]dopamine release was determined in rat striatal slices at concentration of 10e-6 M
Assay type: functional

Q: How did the Dopamine release turn out when `CCc1cc([C@H]2CCCN2C)on1` was run?
A: 78%

Q: Which Dopamine release does the source give for `CN1CCC[C@@H]1c1cc(CO)no1` here?
A: 41%

Q: With `Cc1cc([C@@H]2CCCN2)sn1` as the compound, how does the Dopamine release read?
A: 56%

Q: Which Dopamine release does the source give for `CCc1cc([C@@H]2CCCN2C)on1` here?
A: 46%

Q: How did the Dopamine release turn out when `c1cncc([C@H]2CCCN2)c1` was run?
A: 93%

Q: With `Cc1cc([C@H]2CCCN2)sn1` as the compound, how does the Dopamine release read?
A: 61%

Q: `Cc1cc([C@@H]2CCCN2C)sn1` was tested. Which Dopamine release did it give?
A: 22%

Q: Which Dopamine release does the source give for `COCc1cc([C@H]2CCCN2C)on1` here?
A: 51%

Q: For `CCc1cc([C@@H]2CCCN2)on1`, which Dopamine release is on record?
A: 79%

Q: With `CCCCc1cc([C@H]2CCCN2C)on1` as the compound, how does the Dopamine release read?
A: 38%

Q: `CN1CCC[C@@H]1c1cccnc1` was tested. Which Dopamine release did it give?
A: 114%

Q: `Cc1cc([C@H]2CCCN2C)on1` was tested. Which Dopamine release did it give?
A: 95%

Q: How did the Dopamine release turn out when `CCc1cc([C@H]2CCCN2)on1` was run?
A: 30%

Q: Which Dopamine release does the source give for `c1cncc([C@@H]2CCCN2)c1` here?
A: 155%

Q: How did the Dopamine release turn out when `CN1CCC[C@@H]1c1cc(Cc2ccccc2)no1` was run?
A: 30%

Q: `CCCc1cc([C@H]2CCCN2C)on1` was tested. Which Dopamine release did it give?
A: 45%

Q: `CN1CCC[C@@H]1c1cc(C(F)(F)F)no1` was tested. Which Dopamine release did it give?
A: 92%

Q: With `CCN1CCC[C@@H]1c1cc(C)no1` as the compound, how does the Dopamine release read?
A: 64%

Q: With `Cc1cc([C@H]2CCCN2C)sn1` as the compound, how does the Dopamine release read?
A: 41%

Q: With `Cc1cc([C@@H]2CCCN2)on1` as the compound, how does the Dopamine release read?
A: 111%

Q: Which Dopamine release does the source give for `Cc1cc([C@H]2CCCN2)on1` here?
A: 43%

Q: How did the Dopamine release turn out when `CN1CCC[C@H]1c1cccnc1` was run?
A: 126%

Q: Which Dopamine release does the source give for `Cc1cc([C@@H]2CCCN2C)on1` here?
A: 85%

Biological target: Neuronal acetylcholine receptor
Assay: In vitro binding affinity to neuronal nAChRs was determined by measuring the displacement of [3H]cytisine in rat brain
Assay type: tissue-based
Method in brief: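 Whole rat brain membrane preparation; displacement of [3H]cytisine from neuronal nAChRs. Binding normalised to equilibrium dissociation constants (Ki). Values are means ± SEM.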

Q: How did the Ki turn out when `CCc1cc([C@H]2CCCN2C)on1` was run?
A: 7.6 nM

Q: For `CN1CCC[C@@H]1c1cc(CO)no1`, which Ki is on record?
A: 126 nM

Q: Which Ki does the source give for `Cc1cc([C@@H]2CCCN2)sn1` here?
A: 228 nM

Q: How did the Ki turn out when `c1ccc(-c2cc([C@H]3CCCN3)on2)cc1` was run?
A: > 10000 nM

Q: `CCCc1cc([C@H]2CCCN2)on1` was tested. Which Ki did it give?
A: > 10000 nM

Q: With `Cc1cc([C@H]2CCCN2)sn1` as the compound, how does the Ki read?
A: 51 nM

Q: How did the Ki turn out when `COCc1cc([C@H]2CCCN2C)on1` was run?
A: 21.9 nM

Q: Which Ki does the source give for `CCCCc1cc([C@H]2CCCN2)on1` here?
A: 5000 nM

Q: `CN1CCC[C@@H]1c1cc(-c2ccccc2)no1` was tested. Which Ki did it give?
A: 788 nM

Q: For `CCc1cc([C@@H]2CCCN2)on1`, which Ki is on record?
A: 11.7 nM

Q: `CCCCc1cc([C@H]2CCCN2C)on1` was tested. Which Ki did it give?
A: 24.2 nM

Q: `CCc1cc([C@H]2CCCN2)on1` was tested. Which Ki did it give?
A: 552 nM

Q: For `CN1CCC[C@@H]1c1cc(Cc2ccccc2)no1`, which Ki is on record?
A: 7.4 nM

Q: Which Ki does the source give for `CCCc1cc([C@H]2CCCN2C)on1` here?
A: 14 nM

Q: With `Cc1cc([C@H]2CCCN2C)no1` as the compound, how does the Ki read?
A: 1330 nM

Q: Which Ki does the source give for `CN1CCC[C@@H]1c1cc(C(F)(F)F)no1` here?
A: 6.1 nM

Q: Which Ki does the source give for `CCN1CCC[C@@H]1c1cc(C)no1` here?
A: 34.3 nM

Q: For `CCOC(=O)c1cc([C@H]2CCCN2C)on1`, which Ki is on record?
A: 890 nM

Q: How did the Ki turn out when `Cc1cc([C@@H]2CCCN2)on1` was run?
A: 7.4 nM

Q: With `Cc1cc([C@H]2CCCN2)on1` as the compound, how does the Ki read?
A: 333 nM
